Source: PubChem (several laboratories)
Ins promoter up: insulin promoter activators in MIN6 cells, imaging, high-content screening, mouse beta cells; MIN6 insulin promoter-GFP reporter; active compounds read high; z-score at 5 µM; 0.3% of 190,000 active;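 active means z-score above 3 at 5 µM with at least 500 cells counted in the well; inconclusive means wells under 500 cells, flagged as cytotoxic or low count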
SKKanGAS inh: S. pyogenes SKKanGAS growth inhibitors in kanamycin, primary screen, streptokinase expression inhibitor project, SKKanGAS strain, BacTiter-Glo luminescence; AID 1662, 2009; 1.3% of 300,000 active; 6 h; inhibition, % at 7.5 µM;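 active means mean replicate score, as percent of positive control median, at least 50; inconclusive means mean below 50 but one replicate at or above 50; inactive means mean and every replicate below 50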;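 further: strain carries kanamycin resistance gene driven by streptokinase promoter and grows in 40 µg/ml kanamycin; loss of luminescence reflects streptokinase promoter inhibition or plain growth inhibition; 0% = median of DMSO wells and 100% = positive control at its reference dose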
Rad51 HR inh: human RAD51 strand exchange inhibitors, primary screen, biochemical, fluorescence. 0.085% of 200,000 active. inhibition, % at 10 µM. DNA repair protein RAD51 homolog 1 (Homo sapiens), Q06609. hRad51 DNA strand exchange, fluorescence dequenching;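 active means inhibition above 40% at the single screening dose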;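 further: 0% = DMSO control wells and 100% = blanks with heterologous ssDNA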
Target sequence (Q06609 whole entry, looked up): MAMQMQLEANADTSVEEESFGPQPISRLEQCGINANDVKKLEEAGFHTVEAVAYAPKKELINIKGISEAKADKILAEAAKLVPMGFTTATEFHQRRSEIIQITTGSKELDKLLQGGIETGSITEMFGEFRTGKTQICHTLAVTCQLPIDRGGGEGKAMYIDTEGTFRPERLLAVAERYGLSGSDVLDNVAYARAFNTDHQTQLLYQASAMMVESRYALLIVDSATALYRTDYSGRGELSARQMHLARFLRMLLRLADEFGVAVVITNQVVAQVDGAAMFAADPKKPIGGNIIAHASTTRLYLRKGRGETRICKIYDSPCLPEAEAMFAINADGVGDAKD
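System: hRad51 filaments on single-stranded DNA; reagent: Fluorescein- and BHQ1-tagged 47-mer duplex; compound dosing: one concentration, 10 µM final; timing: filaments 15 min 37 °C, then compound 30 min; measured by: fluorescein emission 520 nm, excitation 485 nm; benchmarks: per-plate controls and blanks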
Autophagy HCS: autophagy modulators in MEF cells, primary screen, imaging, high-content, MEF GFP-LC3; calls only at 10 µM (by protocol); MEF GFP-LC3 puncta imaging; test concentration mostly 10 µM; 0.98% of 190,000 active;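 active means percentage of spot-positive cells more than 3 SD above its plate mean, without a fluorescence outlier flag or 80% toxicity; inconclusive means no clear call, values can overlap the other calls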;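 further: spot-positive cell cutoff set from DMSO-treated cells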
WT yeast gro inh: growth inhibition of WT strain, primary screen, mitochondrial fusion inhibitor project, WT and mutant strains, chemical genetic; mitochondrial fusion phenotypic screen; 2.1% of 190,000 active; inhibition, % at 10 µM; in the data active means inhibition above about 58%; tested in S. cerevisiae
Cl transport mod: KCC2 cotransporter modulators, thallium flux, primary screen, cell-based, HEK293 KCC2, FluoZin-2 fluorescence, MLSMR. Solute carrier family 12 member 5 (Homo sapiens), Q9H2X9. KCC2 cells, thallium flux FluoZin-2 fluorescence. B-score of Tl+ flux slope (higher = more flux/activation; lower = inhibition) at 10 µM. 2.2% of 190,000 active. AID 1456, 2008;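 active means thallium flux slope and its plate-corrected score both differing from the plate sample mean at a set confidence after two filtering rounds, in either direction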;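 further: slope of fluorescence scaled to starting intensity during 10 to 20 s after thallium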
KCC2 secondary: KCC2 modulators in sodium-free buffer, confirmation, cell-based, HEK293 KCC2, thallium flux, secondary assay; 15% of 3,700 active; AID 1713, 2009; FluoZin2 fluorescence; active compounds read high; normalised thallium flux (F/F0 slope) at 10 µM; shares compounds with Cl transport mod;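 active means thallium flux slope above the same plate's solvent-only control mean plus 3 SD; inconclusive means the two replicate wells disagree; inactive means no significant difference from solvent-only control wells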
KCC2 bumet counter: thallium flux persisting under bumetanide in KCC2 cells, confirmation, counter-screen for KCC2 modulator project, cell-based, HEK293 KCC2, FluoZin2, secondary assay 3 | AID 1714, 2009 | normalized thallium flux at 10 µM | shares compounds with Cl transport mod | HEK293-KCC2 + bumetanide/ouabain; active compounds read high | 49% of 3,700 active;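 active means thallium entry rate above the same plate's blocked-transporter control wells by more than 3 SD; inconclusive means the two repeat wells disagree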;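 further: raw slope of fluorescence over initial fluorescence between 10 and 20 s after thallium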
KCC2 sec2: KCC2 modulators without ouabain present, confirmation, cell-based, HEK293 KCC2, thallium flux, FluoZin2, secondary assay 2. shares compounds with Cl transport mod. thallium flux FluoZin2 fluorescence; actives lie on both sides; F/F0 rise rate, 10–20 s post-thallium. normalized thallium flux at 10 µM. 23% of 3,700 active;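 active means thallium flux slope more than 3 SD above or below the plate's solvent-only control mean, mostly below; inconclusive means the two repeat wells disagreed; inactive means no significant shift from solvent-only controls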;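 further: raw slope with 0.1% DMSO as baseline and bumetanide as block control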
HEK293 Tl flux: thallium flux modulation in parental HEK cells, confirmation, counter-screen for KCC2 modulator project, cell-based, counterscreen 1. shares compounds with Cl transport mod. HEK293 parental cells, thallium flux FluoZin2, ouabain; baseline-ratio fluorescence slope, 10–20 s after thallium. thallium flux rate (normalised fluorescence) at 10 µM. 46% of 3,700 active. AID 1716, 2009;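 active means thallium flux rate significantly above the same plate's solvent-only control wells, beyond their mean plus 3 SD; inconclusive means the two replicate wells gave conflicting results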
KCC2 ouabain: KCC2 inhibitors and activators, ouabain retest, confirmation, HEK-KCC2 cells; HEK293-KCC2, thallium flux FluoZin2 fluorescence; bidirectional: low = inhibitor, high = activator; AID 1717, 2009; 48% of 3,700 active; shares compounds with Cl transport mod; raw Tl+ flux slope (below DMSO = inhibition, above = activation) at 10 µM;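 active means thallium flux slope beyond 3 SD from same-plate DMSO control mean in most replicates, usually higher, sometimes lower; inconclusive means repeat tests gave conflicting results; inactive means no significant difference from controls in most replicates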;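 further: slope of initial-normalized fluorescence between seconds 10 and 20 after thallium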
HEK293 Tl flux2: native HEK Tl+ uptake effects, second counter-screen – HEK cells, counterscreen 2, counter-screen for KCC2 modulator project, confirmation | shares compounds with Cl transport mod | HEK293 parental, thallium flux FluoZin-2 fluorescence slope | thallium flux slope at 10 µM | 33% of 3,700 active;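 active means thallium flux slope above the same plate's solvent-control mean plus 3 SD in both duplicate wells; inconclusive means duplicate wells that disagreed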;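 further: run without ouabain in cells lacking the KCC2 cotransporter; slope of fluorescence scaled to its starting value between 10 and 20 s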
An asterisk follows results filed as active; i = inactive; ? = inconclusive; / = not tested or not shown; + = active, no number. Hits are enriched below; roughly 4.2% of the tested compounds scored in any of these assays.

SMILES | Ins promoter up | SKKanGAS inh | Rad51 HR inh | Autophagy HCS | WT yeast gro inh | Cl transport mod | KCC2 secondary | KCC2 bumet counter | KCC2 sec2 | HEK293 Tl flux | KCC2 ouabain | HEK293 Tl flux2
CCC1(C)Cc2sc3c(=O)[nH]c(=S)[nH]c3c2CO1 (centres undefined) | 1.33 | -3.4 | 4.4 | i | 7.2 | -0.954 | / | / | / | / | / | /
CC1CCc2c(sc(NC(=O)c3cccs3)c2C(=O)O)C1 (centres undefined) | / | 10.3 | / | / | / | / | / | / | / | / | / | /
COc1ccc(C(=O)CSc2nnnn2Cc2ccccc2)cc1 | 0.59 | -10.5 | 1.4 | i | -2.0 | -6.37* | 0.00482 | 0.00744* | 0.0248* | 0.00761 | ? | 0.0116
CCN1CCN(C(=O)c2ccc(COc3ccc(Cl)cc3)o2)CC1 | -0.14 | -5.3 | -5.2 | i | 14.0 | -1.01 | / | / | / | / | / | /
Cc1ccc(C(C#N)c2ccc3c(C(F)(F)F)cc(C(F)(F)F)nc3n2)cc1 (centres undefined) | 0.87 | 10.1 | / | + | 69.4* | 13.4* | 0.0216* | 0.0646* | ? | 0.0165* | 0.0329* | 0.0161*
O=S(=O)([N-]c1nc2ccccc2nc1-[n+]1ccccc1)c1ccccc1 | -0.05 | -3.5 | -1.2 | i | 1.1 | 1.54 | / | / | / | / | / | /
O=C(NCc1ccco1)c1nc2c(nnn2Cc2cccc(Cl)c2)c(=O)[nH]1 | / | 15.2 | -13.4 | i | -3.1 | -4.7* | 0.00511 | 0.00581* | ? | 0.0063* | 0.0143* | 0.0103
O=C1CC(c2nc3ccccc3[nH]2)CN1Cc1ccccc1 (centres undefined) | -1.61 | -3.7 | 5.1 | / | 11.3 | -3.43* | 0.0117* | ? | 0.0303 | 0.00815 | 0.0209 | 0.0106
Cc1ccc(C)c(NC(=S)NCC(c2ccccc2)N(C)C)c1 (centres undefined) | -0.49 | -3.8 | 5.3 | i | 13.2 | -0.103 | / | / | / | / | / | /
CC(Sc1nnnn1-c1ccccc1)C(=O)Nc1ccc(Cl)cn1 (centres undefined) | 1.07 | -3.2 | 5.1 | i | 25.0 | -4.37* | 0.00726 | 0.00429 | 0.0261* | 0.00602* | 0.0154* | ?
O=[N+]([O-])c1ccc(SCc2ccncc2)nc1 | / | 4.2 | / | / | / | / | / | / | / | / | / | /
COc1ccc(S(=O)(=O)Nc2ccc(OCC(=O)O)cc2)c2ccccc12 | / | -0.4 | / | / | / | / | / | / | / | / | / | /
COc1ccc(-c2nc3ncccn3c2Nc2ccccc2)cc1 | 0.65 | 5.7 | 0.2 | i | -10.5 | -0.979 | / | / | / | / | / | /
CCOC(=O)NNc1ccc2nonc2c1[N+](=O)[O-] | 0.02 | 11.2 | 0.6 | / | / | 12.7* | 0.00705 | 0.0133* | 0.0334 | 0.013* | 0.0244* | 0.0133*
CCc1ccc(NC(=O)N(Cc2ccco2)C(C)c2cccs2)cc1 (centres undefined) | -1.01 | -0.4 | -2.7 | i | 1.8 | -1.44 | / | / | / | / | / | /
Cc1ccc(Cn2nnc3c(=O)[nH]c(C(=O)NCc4ccco4)nc32)cc1 | -0.33 | 15.1 | -1.5 | i | -0.4 | -2.8 | / | / | / | / | / | /
O=C(Nc1nc2c(F)cc(F)cc2s1)c1ccccn1 | ? | 72.3* | -7.5 | i | 41.4 | 23.2* | 0.0201* | 0.105* | 0.0306 | 0.0391* | 0.076* | 0.015*
CCCCN(C(=O)c1cccc(S(=O)(=O)N(C)c2ccc(C)cc2)c1)c1c(N)n(CCCC)c(=O)[nH]c1=O | / | 2.4 | / | / | / | / | / | / | / | / | / | /
O=C(COc1cc(O)c2c(=O)c3ccccc3oc2c1)OCc1ccccc1 | -0.01 | 6.6 | -8.3 | / | / | -1.28 | / | / | / | / | / | /
O=C(Cn1cnc2c(nnn2Cc2ccc(F)cc2)c1=O)N1CCCCC1 | 0.77 | -2.2 | / | i | / | / | 0.00764 | 0.0057 | 0.0295 | 0.00854 | 0.0137* | 0.012
O=C(Nc1nc2c(Br)cc(Br)cc2c(=O)s1)C1CCC1 | -0.46 | 11.4 | -28.3 | / | / | 9.9* | 0.0235* | 0.0412* | 0.0344 | 0.0271* | 0.0442* | 0.0146*
CCCn1c(=O)c2ccccc2n2c(SCCOc3ccccc3)nnc12 | 0.63 | -6.5 | -4.3 | i | 21.7 | -4.9* | 0.00576 | 0.00277* | ? | 0.0047* | ? | 0.00772*
COc1cccc(C(=O)CSc2nnc(CNS(=O)(=O)c3ccc(C)cc3)n2C)c1 | -0.95 | 7.6 | 26.5 | i | -49.9 | -4.16* | 0.00995 | 0.00715 | 0.0324 | 0.00841 | 0.0235 | 0.0114*
c1csc(-c2nc(NCC3CCCO3)c3ccccc3n2)c1 (centres undefined) | / | -4.9 | / | / | / | / | / | / | / | / | / | /
Cc1cc(F)ccc1S(=O)(=O)N1CCCOC1CNC(=O)C(=O)NCc1ccncc1 (centres undefined) | / | 2.0 | / | / | / | / | / | / | / | / | / | /
CN(C)c1ccc(/C=C/c2ccncc2)cc1 | 1.68 | / | -3.4 | i | 11.3 | / | 0.0032* | -0.004* | 0.0212* | 0.00313* | 0.00583* | ?
CC1OC(OC2C(OC3C(O[C@H]4CC[C@]5(C)C6C=C[C@]78OC[C@@]9(CC[C@@H](C)[C@H](C)C97)[C@H](O)C[C@@]8(C)[C@]6(C)CC[C@H]5C4(C)C)OC(C)C(O)C3O)OC(CO)C(O)C2O)C(O)C(O)C1O (some centres undefined) | / | 16.7 | / | / | / | 27.5* | ? | 0.0251* | 0.0323 | 0.0426* | ? | 0.0107
Cc1cccc(NC(=S)NNC(=O)COc2ccc(Cl)cc2Cl)c1 | -0.02 | -0.3 | 6.6 | i | 62.9* | 6.47* | 0.01 | 0.16* | 0.0349 | 0.0284* | 0.0532* | 0.013*
